Measurements reported in ChEMBL document CHEMBL1138520, “Molecular and conformational determinants of pituitary adenylate cyclase-activating polypeptide (PACAP) for activation of the PAC1 receptor” (J Med Chem, 2009).
Where a SMILES comes first, the peptide text is derived from it. [ ]: non-standard residue; d: D form. Hyp = O=C(O)[C@@H]1C[C@@H](O)CN1; Cha = N[C@@H](CC1CCCCC1)C(=O)O

Assays:
[1] = target: T1, Pituitary adenylate cyclase-activating polypeptide type I receptor (Homo sapiens, UniProt P41586); experiment: Displacement of [125I]Ac-PACAP27 from human recombinant PAC1 receptor expressed in CHO cells by gamma- counter; format: cell-based
Target sequence in this assay (P41586 whole entry): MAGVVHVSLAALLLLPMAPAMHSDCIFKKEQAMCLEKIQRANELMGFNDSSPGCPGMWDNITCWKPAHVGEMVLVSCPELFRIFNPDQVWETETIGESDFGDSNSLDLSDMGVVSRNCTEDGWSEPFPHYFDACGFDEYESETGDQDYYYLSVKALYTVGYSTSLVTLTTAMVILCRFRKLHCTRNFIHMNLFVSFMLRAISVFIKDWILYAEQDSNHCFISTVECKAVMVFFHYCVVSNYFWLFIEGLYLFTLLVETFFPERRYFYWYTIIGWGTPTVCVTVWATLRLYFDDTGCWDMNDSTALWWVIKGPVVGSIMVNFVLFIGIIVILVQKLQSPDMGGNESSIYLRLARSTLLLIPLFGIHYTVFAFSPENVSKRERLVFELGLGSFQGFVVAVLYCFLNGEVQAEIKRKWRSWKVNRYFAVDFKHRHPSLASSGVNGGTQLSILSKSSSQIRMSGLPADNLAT

[2] = target: T1, Pituitary adenylate cyclase-activating polypeptide type I receptor; experiment: Agonist activity at human recombinant PAC1 receptor expressed in CHO cells assessed as PACAP38-induced calcium mobilization by FLIPR assay; format: functional, cell-based
Summary of the method: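 CHO cells stably expressing recombinant human PAC1, plated 24 h before assay, loaded with fluo-4 AM for 60 min at 37 °C in the dark, then rinsed into HBSS for 15 min at 37 °C. EC50 and efficacy came from nonlinear regression; 4-10 independent assays in duplicate.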
Target sequence in this assay (P41586 whole entry): as above

[3] = target: T1, Pituitary adenylate cyclase-activating polypeptide type I receptor; experiment: Agonist activity at human recombinant PAC1 receptor expressed in CHO cells assessed as PACAP38-induced calcium mobilization by FLIPR assay relative to PACAP38; format: functional, cell-based
Summary of the method: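 CHO cells stably expressing recombinant human PAC1, plated 24 h before assay, loaded with fluo-4 AM for 60 min at 37 °C in the dark, then rinsed into HBSS for 15 min at 37 °C. Peptide was added 18 s into a 150 s read (ex 480/em 525 nm), at final concentrations of 1 × 10-12 to 1 × 10^-5 M. Response was normalised to 1 × 10^-5 M PACAP38 on each plate. EC50 and efficacy came from nonlinear regression; 4-10 independent assays in duplicate.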
Target sequence in this assay (P41586 21-468 limits assumed): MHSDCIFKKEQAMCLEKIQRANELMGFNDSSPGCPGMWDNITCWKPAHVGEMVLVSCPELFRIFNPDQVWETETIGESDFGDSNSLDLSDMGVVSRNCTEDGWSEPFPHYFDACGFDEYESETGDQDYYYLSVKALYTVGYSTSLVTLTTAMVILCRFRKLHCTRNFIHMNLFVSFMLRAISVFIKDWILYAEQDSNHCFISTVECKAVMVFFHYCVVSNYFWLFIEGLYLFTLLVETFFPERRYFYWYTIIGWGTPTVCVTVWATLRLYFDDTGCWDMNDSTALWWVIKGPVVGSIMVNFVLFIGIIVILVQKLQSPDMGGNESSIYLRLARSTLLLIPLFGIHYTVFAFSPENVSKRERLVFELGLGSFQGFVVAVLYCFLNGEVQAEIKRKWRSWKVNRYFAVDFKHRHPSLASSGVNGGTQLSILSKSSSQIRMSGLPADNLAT

IC50 [1]	EC50 [2]	Emax [3]	Compound
7 nM	1.5 nM	87.6%	CC[C@H](C)[C@H](NC(=O)CNC(=O)[C@H](CCC(=O)O)NC(=O)[C@H](CO)NC(=O)[C@@H](N)Cc1cnc[nH]1)C(=O)N[C@@H](Cc1ccccc1)C(=O)N[C@H](C(=O)N[C@@H](CC(=O)O)C(=O)N[C@@H](CO)C(=O)N[C@@H](Cc1ccc(O)cc1)C(=O)N[C@@H](CO)C(=O)N[C@@H](CCCNC(=N)N)C(=O)N[C@@H](Cc1ccc(O)cc1)C(=O)N[C@@H](CCCNC(=N)N)C(=O)N[C@@H](CCCCN)C(=O)N[C@@H](CCC(N)=O)C(=O)N[C@@H](CCSC)C(=O)N[C@@H](C)C(=O)N[C@H](C(=O)N[C@@H](CCCCN)C(=O)N[C@@H](CCCCN)C(=O)N[C@@H](Cc1ccc(O)cc1)C(=O)N[C@@H](CC(C)C)C(=O)N[C@@H](C)C(=O)N[C@@H](C)C(=O)N[C@H](C(=O)N[C@@H](CC(C)C)C(=O)NCC(=O)N[C@@H](CCCCN)C(=O)N[C@@H](CCCNC(=N)N)C(=O)N[C@@H](Cc1ccc(O)cc1)C(=O)N[C@@H](CCCCN)C(=O)N[C@@H](CCC(N)=O)C(=O)N[C@@H](CCCNC(=N)N)C(=O)N[C@H](C(=O)N[C@@H](CCCCN)C(=O)N[C@@H](CC(N)=O)C(=O)N[C@@H](CCCCN)C(N)=O)C(C)C)C(C)C)C(C)C)[C@@H](C)O (H-HSEGIFTDSYSRYRKQMAVKKYLAAVLGKRYKQRVKNK-NH2)
8.6 nM	0.7 nM	94%	CC[C@H](C)[C@H](NC(=O)CNC(=O)[C@H](CC(=O)O)NC(=O)[C@@H]1C[C@@H](O)CN1C(=O)[C@@H](N)Cc1cnc[nH]1)C(=O)N[C@@H](Cc1ccccc1)C(=O)N[C@H](C(=O)N[C@@H](CC(=O)O)C(=O)N[C@@H](CO)C(=O)N[C@@H](Cc1ccc(O)cc1)C(=O)N[C@@H](CO)C(=O)N[C@@H](CCCNC(=N)N)C(=O)N[C@@H](Cc1ccc(O)cc1)C(=O)N[C@@H](CCCNC(=N)N)C(=O)N[C@@H](CCCCN)C(=O)N[C@@H](CCC(N)=O)C(=O)N[C@@H](CCSC)C(=O)N[C@@H](C)C(=O)N[C@H](C(=O)N[C@@H](CCCCN)C(=O)N[C@@H](CCCCN)C(=O)N[C@@H](Cc1ccc(O)cc1)C(=O)N[C@@H](CC(C)C)C(=O)N[C@@H](C)C(=O)N[C@@H](C)C(=O)N[C@H](C(=O)N[C@@H](CC(C)C)C(=O)NCC(=O)N[C@@H](CCCCN)C(=O)N[C@@H](CCCNC(=N)N)C(=O)N[C@@H](Cc1ccc(O)cc1)C(=O)N[C@@H](CCCCN)C(=O)N[C@@H](CCC(N)=O)C(=O)N[C@@H](CCCNC(=N)N)C(=O)N[C@H](C(=O)N[C@@H](CCCCN)C(=O)N[C@@H](CC(N)=O)C(=O)N[C@@H](CCCCN)C(N)=O)C(C)C)C(C)C)C(C)C)[C@@H](C)O (H-H[Hyp]DGIFTDSYSRYRKQMAVKKYLAAVLGKRYKQRVKNK-NH2)
9.2 nM	52.2 nM	22.1%	CC[C@H](C)[C@H](NC(=O)CNC(=O)[C@H](CC(N)=O)NC(=O)[C@H](CO)NC(=O)[C@@H](N)Cc1cnc[nH]1)C(=O)N[C@@H](Cc1ccccc1)C(=O)N[C@H](C(=O)N[C@@H](CC(=O)O)C(=O)N[C@@H](CO)C(=O)N[C@@H](Cc1ccc(O)cc1)C(=O)N[C@@H](CO)C(=O)N[C@@H](CCCNC(=N)N)C(=O)N[C@@H](Cc1ccc(O)cc1)C(=O)N[C@@H](CCCNC(=N)N)C(=O)N[C@@H](CCCCN)C(=O)N[C@@H](CCC(N)=O)C(=O)N[C@@H](CCSC)C(=O)N[C@@H](C)C(=O)N[C@H](C(=O)N[C@@H](CCCCN)C(=O)N[C@@H](CCCCN)C(=O)N[C@@H](Cc1ccc(O)cc1)C(=O)N[C@@H](CC(C)C)C(=O)N[C@@H](C)C(=O)N[C@@H](C)C(=O)N[C@H](C(=O)N[C@@H](CC(C)C)C(=O)NCC(=O)N[C@@H](CCCCN)C(=O)N[C@@H](CCCNC(=N)N)C(=O)N[C@@H](Cc1ccc(O)cc1)C(=O)N[C@@H](CCCCN)C(=O)N[C@@H](CCC(N)=O)C(=O)N[C@@H](CCCNC(=N)N)C(=O)N[C@H](C(=O)N[C@@H](CCCCN)C(=O)N[C@@H](CC(N)=O)C(=O)N[C@@H](CCCCN)C(N)=O)C(C)C)C(C)C)C(C)C)[C@@H](C)O (H-HSNGIFTDSYSRYRKQMAVKKYLAAVLGKRYKQRVKNK-NH2)
8.5 nM	4.1 nM	89.3%	CC[C@H](C)[C@H](NC(=O)CNC(=O)[C@H](CC(=O)O)NC(=O)[C@@H]1CCCN1C(=O)[C@@H](N)Cc1cnc[nH]1)C(=O)N[C@@H](Cc1ccccc1)C(=O)N[C@H](C(=O)N[C@@H](CC(=O)O)C(=O)N[C@@H](CO)C(=O)N[C@@H](Cc1ccc(O)cc1)C(=O)N[C@@H](CO)C(=O)N[C@@H](CCCNC(=N)N)C(=O)N[C@@H](Cc1ccc(O)cc1)C(=O)N[C@@H](CCCNC(=N)N)C(=O)N[C@@H](CCCCN)C(=O)N[C@@H](CCC(N)=O)C(=O)N[C@@H](CCSC)C(=O)N[C@@H](C)C(=O)N[C@H](C(=O)N[C@@H](CCCCN)C(=O)N[C@@H](CCCCN)C(=O)N[C@@H](Cc1ccc(O)cc1)C(=O)N[C@@H](CC(C)C)C(=O)N[C@@H](C)C(=O)N[C@@H](C)C(=O)N[C@H](C(=O)N[C@@H](CC(C)C)C(=O)NCC(=O)N[C@@H](CCCCN)C(=O)N[C@@H](CCCNC(=N)N)C(=O)N[C@@H](Cc1ccc(O)cc1)C(=O)N[C@@H](CCCCN)C(=O)N[C@@H](CCC(N)=O)C(=O)N[C@@H](CCCNC(=N)N)C(=O)N[C@H](C(=O)N[C@@H](CCCCN)C(=O)N[C@@H](CC(N)=O)C(=O)N[C@@H](CCCCN)C(N)=O)C(C)C)C(C)C)C(C)C)[C@@H](C)O
7.8 nM	7.4 nM	94.2%	CC[C@H](C)[C@H](NC(=O)CNC(=O)[C@H](CC(=O)O)NC(=O)[C@@H]1CCCN1C(=O)[C@@H](N)Cc1cnc[nH]1)C(=O)N[C@@H](Cc1ccccc1)C(=O)N[C@H](C(=O)N[C@@H](CC(=O)O)C(=O)N[C@@H](CO)C(=O)N[C@@H](Cc1ccc(O)cc1)C(=O)N[C@@H](CO)C(=O)N[C@@H](CCCNC(=N)N)C(=O)N[C@@H](Cc1ccc(O)cc1)C(=O)N[C@@H](CCCNC(=N)N)C(=O)N[C@@H](CCCCN)C(=O)N[C@@H](CCC(N)=O)C(=O)N[C@@H](CCSC)C(=O)N[C@@H](C)C(=O)N[C@H](C(=O)N[C@@H](CCCCN)C(=O)N[C@@H](CCCCN)C(=O)N[C@@H](Cc1ccc(O)cc1)C(=O)N[C@@H](CC(C)C)C(=O)N[C@@H](C)C(=O)N[C@@H](C)C(=O)N[C@H](C(=O)N[C@@H](CC(C)C)C(N)=O)C(C)C)C(C)C)[C@@H](C)O
4.5 nM	1 nM	104%	CC[C@H](C)[C@H](NC(=O)CNC(=O)[C@H](CC(=O)O)NC(=O)[C@H](CO)NC(=O)[C@@H](N)Cc1cnc[nH]1)C(=O)N[C@@H](Cc1ccc(-c2ccccc2)cc1)C(=O)N[C@H](C(=O)N[C@@H](CC(=O)O)C(=O)N[C@@H](CO)C(=O)N[C@@H](Cc1ccc(O)cc1)C(=O)N[C@@H](CO)C(=O)N[C@@H](CCCNC(=N)N)C(=O)N[C@@H](Cc1ccc(O)cc1)C(=O)N[C@@H](CCCNC(=N)N)C(=O)N[C@@H](CCCCN)C(=O)N[C@@H](CCC(N)=O)C(=O)N[C@@H](CCSC)C(=O)N[C@@H](C)C(=O)N[C@H](C(=O)N[C@@H](CCCCN)C(=O)N[C@@H](CCCCN)C(=O)N[C@@H](Cc1ccc(O)cc1)C(=O)N[C@@H](CC(C)C)C(=O)N[C@@H](C)C(=O)N[C@@H](C)C(=O)N[C@H](C(=O)N[C@@H](CC(C)C)C(N)=O)C(C)C)C(C)C)[C@@H](C)O
6.6 nM	2.6 nM	97.7%	CC[C@H](C)[C@H](NC(=O)CNC(=O)[C@H](CC(=O)O)NC(=O)[C@H](CO)NC(=O)[C@@H](N)Cc1cnc[nH]1)C(=O)N[C@@H](CC1CCCCC1)C(=O)N[C@H](C(=O)N[C@@H](CC(=O)O)C(=O)N[C@@H](CO)C(=O)N[C@@H](Cc1ccc(O)cc1)C(=O)N[C@@H](CO)C(=O)N[C@@H](CCCNC(=N)N)C(=O)N[C@@H](Cc1ccc(O)cc1)C(=O)N[C@@H](CCCNC(=N)N)C(=O)N[C@@H](CCCCN)C(=O)N[C@@H](CCC(N)=O)C(=O)N[C@@H](CCSC)C(=O)N[C@@H](C)C(=O)N[C@H](C(=O)N[C@@H](CCCCN)C(=O)N[C@@H](CCCCN)C(=O)N[C@@H](Cc1ccc(O)cc1)C(=O)N[C@@H](CC(C)C)C(=O)N[C@@H](C)C(=O)N[C@@H](C)C(=O)N[C@H](C(=O)N[C@@H](CC(C)C)C(=O)NCC(=O)N[C@@H](CCCCN)C(=O)N[C@@H](CCCNC(=N)N)C(=O)N[C@@H](Cc1ccc(O)cc1)C(=O)N[C@@H](CCCCN)C(=O)N[C@@H](CCC(N)=O)C(=O)N[C@@H](CCCNC(=N)N)C(=O)N[C@H](C(=O)N[C@@H](CCCCN)C(=O)N[C@@H](CC(N)=O)C(=O)N[C@@H](CCCCN)C(N)=O)C(C)C)C(C)C)C(C)C)[C@@H](C)O (H-HSDGI[Cha]TDSYSRYRKQMAVKKYLAAVLGKRYKQRVKNK-NH2)
6.7 nM	2.7 nM	99.4%	CC[C@H](C)[C@H](NC(=O)CNC(=O)[C@H](CC(=O)O)NC(=O)[C@H](CO)NC(=O)[C@@H](N)Cc1cnc[nH]1)C(=O)N[C@@H](Cc1ccc(O)cc1)C(=O)N[C@H](C(=O)N[C@@H](CC(=O)O)C(=O)N[C@@H](CO)C(=O)N[C@@H](Cc1ccc(O)cc1)C(=O)N[C@@H](CO)C(=O)N[C@@H](CCCNC(=N)N)C(=O)N[C@@H](Cc1ccc(O)cc1)C(=O)N[C@@H](CCCNC(=N)N)C(=O)N[C@@H](CCCCN)C(=O)N[C@@H](CCC(N)=O)C(=O)N[C@@H](CCSC)C(=O)N[C@@H](C)C(=O)N[C@H](C(=O)N[C@@H](CCCCN)C(=O)N[C@@H](CCCCN)C(=O)N[C@@H](Cc1ccc(O)cc1)C(=O)N[C@@H](CC(C)C)C(=O)N[C@@H](C)C(=O)N[C@@H](C)C(=O)N[C@H](C(=O)N[C@@H](CC(C)C)C(=O)NCC(=O)N[C@@H](CCCCN)C(=O)N[C@@H](CCCNC(=N)N)C(=O)N[C@@H](Cc1ccc(O)cc1)C(=O)N[C@@H](CCCCN)C(=O)N[C@@H](CCC(N)=O)C(=O)N[C@@H](CCCNC(=N)N)C(=O)N[C@H](C(=O)N[C@@H](CCCCN)C(=O)N[C@@H](CC(N)=O)C(=O)N[C@@H](CCCCN)C(N)=O)C(C)C)C(C)C)C(C)C)[C@@H](C)O (H-HSDGIYTDSYSRYRKQMAVKKYLAAVLGKRYKQRVKNK-NH2)
